The record followed here is ChEMBL document CHEMBL1132381, “Pyrrolidine-3-carboxylic acids as endothelin antagonists. 4. Side chain conformational restriction leads to ET(B) selectivity” (J Med Chem, 1999).

Series [1] is described as follows: Oral bioavailability in rat. Conditions: in vivo.
In another series the target is T1, Endothelin-1 receptor (Homo sapiens, UniProt P25101).
T1 sequence (P25101 whole entry): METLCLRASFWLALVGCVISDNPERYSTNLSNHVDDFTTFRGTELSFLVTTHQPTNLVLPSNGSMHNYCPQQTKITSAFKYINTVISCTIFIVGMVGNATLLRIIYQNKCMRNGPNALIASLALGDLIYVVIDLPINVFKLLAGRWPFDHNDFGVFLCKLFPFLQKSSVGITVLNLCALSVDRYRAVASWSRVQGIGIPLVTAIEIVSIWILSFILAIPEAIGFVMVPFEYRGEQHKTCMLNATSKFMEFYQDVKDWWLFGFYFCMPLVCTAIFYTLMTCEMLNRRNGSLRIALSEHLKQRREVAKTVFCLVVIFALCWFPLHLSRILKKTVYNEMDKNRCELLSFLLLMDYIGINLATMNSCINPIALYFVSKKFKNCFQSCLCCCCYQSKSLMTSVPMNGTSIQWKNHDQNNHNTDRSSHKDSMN
Description: Binding affinity towards human Endothelin A receptor (hET -A).

Series [2] can be described thus: Compound was evaluated for area under curve when administered through oral route in rat. The following applies: in vivo.
In series [3] the target is T2, Endothelin receptor type B (Homo sapiens, UniProt P24530).
T2 sequence (P24530 whole entry): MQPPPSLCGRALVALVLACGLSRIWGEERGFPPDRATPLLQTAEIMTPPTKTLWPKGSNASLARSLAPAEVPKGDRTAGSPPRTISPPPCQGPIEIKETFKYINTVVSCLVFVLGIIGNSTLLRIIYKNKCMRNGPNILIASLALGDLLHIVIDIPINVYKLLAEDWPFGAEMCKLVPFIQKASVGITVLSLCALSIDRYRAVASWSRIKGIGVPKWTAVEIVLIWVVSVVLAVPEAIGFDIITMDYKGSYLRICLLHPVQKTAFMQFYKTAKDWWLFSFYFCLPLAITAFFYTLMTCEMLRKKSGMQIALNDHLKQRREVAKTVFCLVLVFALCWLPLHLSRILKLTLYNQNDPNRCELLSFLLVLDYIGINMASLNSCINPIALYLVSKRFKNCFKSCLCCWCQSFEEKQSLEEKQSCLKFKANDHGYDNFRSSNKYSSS
Description: Binding affinity towards human Endothelin B receptor (hET -B).

The nature of series [4]: Compound was evaluated for the biological half-life when administered through intravenous route. In kind it is ADME, organism-based. The following applies: in vivo.
For series [5], the species on record is Rattus norvegicus. Briefly: Clearance role of ET-B evaluated in terms of increase in circulating levels of ET-1 in rats. The class given is functional.
For series [6], the species on record is Rattus norvegicus. Description: Clearance role of ET-B evaluated in terms of increase in mean arterial pressure (MAP) in rats. In kind it is functional, Artery.
A short description of series [7]: Oral bioavailability in rat. The following applies: in vivo. The source holds these as a separate data set.
For a further series, the system named is CHO. Description: Antagonistic activity was measured by ET receptor mediated hydrolysis of inositol phosphates. The class given is functional, cell-based. The following applies: Cricetulus griseus. The method in brief:
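Inositol phosphate hydrolysis in human ETB-transfected CHO cells. Confluent cells labeled with 5 μCi/well [3H]myoinositol, then held 60 min at 37 °C in HEPES saline buffer with protease inhibitors and 10 mM LiCl. Compounds added, then 1 nM ET-1 challenge for 30 min at 37 °C. Total inositol phosphates measured; agonist activity assessed in the same run.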

Series [8] can be described thus: Compound was evaluated for area under curve when administered through oral route to rat. The following applies: in vivo.
Series [9] has as its target Endothelin receptor, ET-A/ET-B (Homo sapiens) (UniProt P24530+P25101). Description: Ratio of binding affinity towards hETA to hETB. In kind it is protein assay. The method in brief: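 Ratio of IC50 values from two CHO membrane binding assays. Both run 3 h at 25 °C over 11 concentrations, 10^-10 to 10^-5 M, in duplicate, with at least 2 determinations each.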
Series [10] deals with Rattus norvegicus. Description: Oral bioavailability in rat.

As to `CCc1cccc(CC)c1NC(=O)CN1C[C@H](c2ccc3c(c2)OCO3)[C@@H](C(=O)O)[C@@H]1c1ccc(OC)cc1` (stereo in doubt; 36), the bioavailability in series [1] amounted to 49%. Further, the half-maximal inhibitory concentration (IC50) on Endothelin-1 receptor turned out to be 89 nM; in series [3], 0.27 nM. Also, the exposure (AUC) in series [2] is 3900 ng·h/mL. Besides, the half-life in series [4] is 384 min.
Consider `CCCOc1ccc([C@H]2[C@H](C(=O)O)[C@@H](c3ccc4c(c3)OCO4)CN2CC(=O)Nc2c(CC)cccc2CC)cc1` (stereo in doubt; 38) [A-192621], for which the 50% inhibitory concentration (IC50) was 8200 nM on Endothelin-1 receptor, 6.4 nM in [3] and 0.65 nM in the series on CHO. The ET-1 level in the series listed under Rattus norvegicus [5] came out at 19 pg/mL. The same compound gave an MAP in the series filed under Rattus norvegicus [6] of 150 mmHg. In series [7], this compound came in with a bioavailability of 35%. In [4], this compound showed a half-life of 300 min. Besides, the AUC in [8] was found to be 2500 ng·h/mL.
For the compound `CCOc1ccc([C@H]2[C@H](C(=O)O)[C@@H](c3ccc4c(c3)OCO4)CN2CC(=O)Nc2c(CC)cccc2CC)cc1` (stereo in doubt; 37), the bioavailability in series [1] is 37%. Further, the IC50 at Endothelin-1 receptor came to 340 nM; in series [3], 1.2 nM; in the series with CHO, 7.9 nM. The half-life in [4] is 186 min. For the same compound, the exposure (AUC) in series [8] is 3400 ng·h/mL.
For `CCc1cccc(CC)c1NC(=O)CN1C[C@H](c2ccc3c(c2)OCO3)[C@@H](C(=O)O)[C@@H]1c1ccc(OCCOC)cc1` (stereo in doubt; 39), the Ratio in series [9] turned out to be 4400. The same compound gave a bioavailability in the series with Rattus norvegicus [10] of 9%.
